Results as given in ChEMBL document CHEMBL3994637, “Broad spectrum anti-infective properties of benzisothiazolones and the parallels in their anti-bacterial and anti-fungal effects” (Bioorg Med Chem Lett, 2017).
In brackets after ≈: the same amount, converted by molar mass.

Tests used:
Plasmodium falciparum = assay: Antimalarial activity against chloroquine-sensitive Plasmodium falciparum 3D7 after 72 hrs by SYBR Green-1 staining based fluorescence assay; format: functional; conditions: 3D7, 72 h
[1] = Cytotoxicity against monkey Vero C1008 cells after 72 hrs by MTT assay; format: cell-based; conditions: chlorocebus sabaeus
Staphylococcus aureus [2] = assay: Antibacterial activity against Staphylococcus aureus ATCC 25923 by broth microdilution method; format: functional
Sporothrix schenckii = assay: Anti-fungal activity against Sporothrix schenckii after 48 hrs by broth microdilution method; format: functional
Cryptococcus neoformans = assay: Anti-fungal activity against Cryptococcus neoformans after 48 hrs by broth microdilution method; format: functional
Aspergillus fumigatus = assay: Anti-fungal activity against Aspergillus fumigatus after 48 hrs by broth microdilution method; format: functional
Staphylococcus aureus [3] = assay: Antibacterial activity against methicillin-resistant Staphylococcus aureus ATCC 700699 by broth microdilution method; format: functional; conditions: Mu50
[4] = Selectivity index, ratio of CC50 for monkey Vero C1008 cells to IC50 for chloroquine-sensitive Plasmodium falciparum 3D7; format: toxicity; conditions: read-out: Ratio CC50/IC50
Escherichia coli = assay: Antibacterial activity against Escherichia coli ATCC 9637 by broth microdilution method; format: functional; conditions: W
Summary of the method: (§1)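 Bacteria were tested by the NCCLS method in Mueller Hinton broth, with gentamicin and norfloxacin as reference drugs.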

Staphylococcus aureus [5] = assay: Antibacterial activity against Staphylococcus aureus ATCC 29213 by broth microdilution method; format: functional
[6] = tested on: Trichophyton mentagrophytes; assay: Anti-fungal activity against Trichophyton mentagrophytes after 48 hrs by broth microdilution method; format: functional
Klebsiella pneumoniae = assay: Antibacterial activity against Klebsiella pneumoniae ATCC 27736 by broth microdilution method; format: functional; summary of the method: as §1
Candida parapsilosis = assay: Anti-fungal activity against Candida parapsilosis ATCC 22019 after 48 hrs by broth microdilution method; format: functional; conditions: Lodderomyces parapsilosis, ATCC 22019, 48 h
Pseudomonas aeruginosa = assay: Antibacterial activity against Pseudomonas aeruginosa ATCC BAA-427 by broth microdilution method; format: functional; summary of the method: as §1
Candida albicans = assay: Anti-fungal activity against Candida albicans after 48 hrs by broth microdilution method; format: functional
Staphylococcus aureus [7] = assay: Antibacterial activity against gentamicin-resistant Staphylococcus aureus ATCC 33592 by broth microdilution method; format: functional

SMILES	IC50 (Plasmodium falciparum) [nM]	CC50 at 72 h [1] [nM]	MIC (Staphylococcus aureus [2]) [µg/mL]	MIC (Sporothrix schenckii) [µg/mL]	MIC (Cryptococcus neoformans) [µg/mL]	MIC (Aspergillus fumigatus) [µg/mL]	MIC (Staphylococcus aureus [3]) [µg/mL]	selectivity ratio [4]	MIC (Escherichia coli) [µg/mL]	MIC (Staphylococcus aureus [5]) [µg/mL]	MIC [6] [µg/mL]	MIC (Klebsiella pneumoniae) [µg/mL]	MIC (Candida parapsilosis) [µg/mL]	MIC (Pseudomonas aeruginosa) [µg/mL]	MIC (Candida albicans) [µg/mL]	MIC (Staphylococcus aureus [7]) [µg/mL]	also measured
O=c1c2ccccc2sn1-c1ccccc1	740	19400	1.6 (≈ 7.04 µM)	1.7 (≈ 7.48 µM)	1.21 (≈ 5.32 µM)	6.4 (≈ 28.2 µM)	0.77 (≈ 3.39 µM)	26.3	> 50	2.1 (≈ 9.24 µM)	0.8 (≈ 3.52 µM)	> 50	0.8 (≈ 3.52 µM)	> 50	3.02 (≈ 13.3 µM)		IC50 (Staphylococcus aureus [2]): 1.1 µg/mL (≈ 4.84 µM); IC50 (Sporothrix schenckii): 0.6 µg/mL (≈ 2.64 µM); IC50 (Cryptococcus neoformans): 0.9 µg/mL (≈ 3.96 µM); IC50 (Aspergillus fumigatus): 6.1 µg/mL (≈ 26.8 µM); IC50 (Escherichia coli): > 50 µg/mL; IC50 (Staphylococcus aureus [5]): 1.6 µg/mL (≈ 7.04 µM); IC50 [6]: 0.7 µg/mL (≈ 3.08 µM); IC50 (Klebsiella pneumoniae): > 50 µg/mL; IC50 (Candida parapsilosis): 0.7 µg/mL (≈ 3.08 µM); IC50 (Pseudomonas aeruginosa): > 50 µg/mL; IC50 (Candida albicans): 2.9 µg/mL (≈ 12.8 µM)
O=c1c2ccccc2sn1-c1ccc(F)cc1	970	85400	6.25 (≈ 25.5 µM)	12.5 (≈ 51 µM)	12.5 (≈ 51 µM)	25 (≈ 102 µM)	3.12 (≈ 12.7 µM)	84.4	> 50	3.12 (≈ 12.7 µM)	12.5 (≈ 51 µM)	> 50	12.5 (≈ 51 µM)	> 50	12.5 (≈ 51 µM)	3.12 (≈ 12.7 µM)	
O=c1c2ccccc2sn1-c1cccc2ccccc12	2640	90800	3.12 (≈ 11.2 µM)	12.5 (≈ 45.1 µM)	25 (≈ 90.1 µM)	50 (≈ 180 µM)	3.12 (≈ 11.2 µM)	34.4	> 50	6.25 (≈ 22.5 µM)	12.5 (≈ 45.1 µM)	> 50	25 (≈ 90.1 µM)	> 50	25 (≈ 90.1 µM)	6.25 (≈ 22.5 µM)	
O=c1c2ccccc2sn1-c1ccc(Cl)cc1	920	71700	6.25 (≈ 23.9 µM)	12.5 (≈ 47.8 µM)	12.5 (≈ 47.8 µM)	25 (≈ 95.5 µM)	3.12 (≈ 11.9 µM)	70.8	> 50	6.25 (≈ 23.9 µM)	12.5 (≈ 47.8 µM)	> 50	12.5 (≈ 47.8 µM)	> 50	12.5 (≈ 47.8 µM)	6.26 (≈ 23.9 µM)	
O=c1c2ccccc2sn1-c1cccc(C(F)(F)F)c1	> 2000		6.25 (≈ 21.2 µM)	12.5 (≈ 42.3 µM)	12.5 (≈ 42.3 µM)	25 (≈ 84.7 µM)	6.25 (≈ 21.2 µM)		> 50	6.25 (≈ 21.2 µM)	12.5 (≈ 42.3 µM)	> 50	25 (≈ 84.7 µM)	> 50	25 (≈ 84.7 µM)	6.25 (≈ 21.2 µM)	
O=c1c2ccccc2sn1-c1cccc(F)c1	> 2000		6.25 (≈ 25.5 µM)	12.5 (≈ 51 µM)	12.5 (≈ 51 µM)	25 (≈ 102 µM)	6.25 (≈ 25.5 µM)		> 50	12.5 (≈ 51 µM)	12.5 (≈ 51 µM)	> 50	12.5 (≈ 51 µM)	> 50	12.5 (≈ 51 µM)	6.25 (≈ 25.5 µM)	
O=c1c2ccccc2sn1-c1cccc(Cl)c1	> 2000		6.25 (≈ 23.9 µM)	12.5 (≈ 47.8 µM)	12.5 (≈ 47.8 µM)	25 (≈ 95.5 µM)	3.12 (≈ 11.9 µM)		> 50	6.25 (≈ 23.9 µM)	12.5 (≈ 47.8 µM)	> 50	25 (≈ 95.5 µM)	> 50	25 (≈ 95.5 µM)	6.25 (≈ 23.9 µM)	
COc1ccc(-n2sc3ccccc3c2=O)cc1	> 2000	32600	1.6 (≈ 6.22 µM)	0.8 (≈ 3.11 µM)	1.1 (≈ 4.27 µM)	11 (≈ 42.7 µM)	0.73 (≈ 2.84 µM)		> 50	1.9 (≈ 7.38 µM)	> 50	> 50	0.7 (≈ 2.72 µM)	> 50	3.5 (≈ 13.6 µM)		IC50 (Staphylococcus aureus [2]): 1.5 µg/mL (≈ 5.83 µM); IC50 (Sporothrix schenckii): 0.4 µg/mL (≈ 1.55 µM); IC50 (Cryptococcus neoformans): 0.9 µg/mL (≈ 3.5 µM); IC50 (Aspergillus fumigatus): 6.9 µg/mL (≈ 26.8 µM); IC50 (Escherichia coli): > 50 µg/mL; IC50 (Staphylococcus aureus [5]): 1.2 µg/mL (≈ 4.66 µM); IC50 [6]: > 50 µg/mL; IC50 (Klebsiella pneumoniae): > 50 µg/mL; IC50 (Candida parapsilosis): 0.6 µg/mL (≈ 2.33 µM); IC50 (Pseudomonas aeruginosa): > 50 µg/mL; IC50 (Candida albicans): 2.4 µg/mL (≈ 9.33 µM)
